We go through 18 molecules from ChEMBL document CHEMBL1130016 (J Med Chem, 1997).

Test [1] addresses Sodium-dependent serotonin transporter (Rattus norvegicus, UniProt P31652). Description: In vitro inhibition of [3H]citalopram binding to serotonin transporter on rat striatal membranes. The test is classed as cell membranes, Membrane. In short, it runs like this: (§1)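 Compounds dissolved in 10% DMSO. Incubation ended by filtration, and filter-bound radioactivity was counted by liquid scintillation at about 35% efficiency for 3H. IC50 values were determined. Mean ± SEM of three independent experiments, each in triplicate.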

For test [2], the target named is Monoamine transporters; serotonin & dopamine (Rattus norvegicus) (UniProt P31652+P23977). Description: Ratio of inhibitory activity against Serotonin Transporter compared to Dopamine Transporter. The test is classed as protein assay. In short, it runs like this:
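Selectivity is expressed as SERT/DAT, the ratio of binding values from rat striatal membranes. SERT was labelled with [3H]citalopram and DAT with [3H]WIN 35,428. Binding was ended by filtration and counted by scintillation. Values come from three independent experiments, each run in triplicate.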

Test [3] deals with Sodium-dependent dopamine transporter (Rattus norvegicus, UniProt P23977). Put plainly: In vitro inhibition of [3H]WIN-35 428 binding to dopamine transporter on rat striatal membranes. The test is classed as cell membranes, Membrane. In short, it runs like this:
as §1

Sequence of Monoamine transporters; serotonin & dopamine (Rattus norvegicus) (P23977 whole entry, looked up): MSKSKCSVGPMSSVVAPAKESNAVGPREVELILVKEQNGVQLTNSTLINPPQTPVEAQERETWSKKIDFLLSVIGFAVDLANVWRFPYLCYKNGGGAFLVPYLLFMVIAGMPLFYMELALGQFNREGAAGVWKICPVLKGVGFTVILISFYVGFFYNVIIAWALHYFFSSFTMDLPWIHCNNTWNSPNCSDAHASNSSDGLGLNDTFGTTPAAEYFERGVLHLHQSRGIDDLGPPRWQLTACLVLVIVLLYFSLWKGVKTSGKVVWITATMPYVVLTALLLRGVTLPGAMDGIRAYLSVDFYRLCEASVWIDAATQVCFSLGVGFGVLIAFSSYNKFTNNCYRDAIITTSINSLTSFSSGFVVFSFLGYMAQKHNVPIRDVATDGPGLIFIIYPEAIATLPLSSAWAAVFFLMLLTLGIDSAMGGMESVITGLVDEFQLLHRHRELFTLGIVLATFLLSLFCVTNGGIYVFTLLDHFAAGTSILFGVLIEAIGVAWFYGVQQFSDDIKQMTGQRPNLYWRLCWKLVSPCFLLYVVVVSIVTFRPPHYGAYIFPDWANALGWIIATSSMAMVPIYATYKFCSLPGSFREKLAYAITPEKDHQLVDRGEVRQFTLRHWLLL
Sequence of Monoamine transporters; serotonin & dopamine (Rattus norvegicus) (P31652 whole entry, looked up): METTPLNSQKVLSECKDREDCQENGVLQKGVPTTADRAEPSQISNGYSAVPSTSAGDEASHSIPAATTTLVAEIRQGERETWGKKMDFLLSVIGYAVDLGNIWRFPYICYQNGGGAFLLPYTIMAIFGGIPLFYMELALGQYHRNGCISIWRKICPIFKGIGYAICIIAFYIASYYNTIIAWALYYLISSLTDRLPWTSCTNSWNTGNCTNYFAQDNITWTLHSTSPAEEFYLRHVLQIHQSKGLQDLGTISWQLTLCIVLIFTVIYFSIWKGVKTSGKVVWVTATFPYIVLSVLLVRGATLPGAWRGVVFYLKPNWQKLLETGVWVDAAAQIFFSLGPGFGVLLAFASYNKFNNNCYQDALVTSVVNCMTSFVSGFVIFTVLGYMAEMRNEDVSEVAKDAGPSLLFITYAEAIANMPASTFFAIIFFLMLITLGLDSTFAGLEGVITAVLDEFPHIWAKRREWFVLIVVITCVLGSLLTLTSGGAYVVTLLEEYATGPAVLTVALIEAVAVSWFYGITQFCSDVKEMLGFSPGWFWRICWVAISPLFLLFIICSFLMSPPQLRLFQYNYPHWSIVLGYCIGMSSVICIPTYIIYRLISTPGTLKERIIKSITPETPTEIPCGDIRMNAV
Sequence of Sodium-dependent dopamine transporter (P23977 whole entry): as the sequence (P23977 whole entry, looked up) above
Sequence of Sodium-dependent serotonin transporter (P31652 whole entry): as the sequence (P31652 whole entry, looked up) above

On to `Fc1ccc(CN2CCC(CCOC(c3ccccc3)c3ccc(F)cc3)CC2)cc1` (stereo unspecified), for which the results for the IC50 in test [1] and in test [3] were 1260 nM and 14 nM, respectively. Further, the Ratio in test [2] stood at 89.

On to `c1ccc(C(OCCC2CCN(Cc3cccs3)CC2)c2ccccc2)cc1`, for which the IC50 was determined as 1250 nM in test [1] and 59.3 nM in test [3]. Further, the Ratio in test [2] is 21.

In the case of `Clc1ccc(CN2CCC(CCOC(c3ccccc3)c3ccccc3)CC2)cc1Cl`, the results for the IC50 in test [1] and in test [3] were 2880 nM and 85.7 nM, respectively. Moreover, in test [2], the Ratio turned out to be 33.6.

As for `Fc1ccc(CN2CCC(CCOC(c3ccccc3)c3ccccc3)CC2)cc1Cl`, the figures for the IC50 in test [1] and in test [3] were 2530 nM and 28.2 nM, respectively. Further, the Ratio in test [2] was 90.

Consider `c1ccc(CN2CCC(CCOC(c3ccccc3)c3cccs3)CC2)cc1` (stereo unspecified), for which the IC50 in test [1] amounted to 741 nM; in test [3] it was 27.2 nM. For the same molecule, in test [2], the Ratio is 27.

Consider `c1ccc(C(OCCC2CCN(Cc3cc4ccccc4s3)CC2)c2ccccc2)cc1`, for which the IC50 in test [1] is 1540 nM; in test [3], 172 nM. In addition, the Ratio in test [2] came out at 8.9.

As to `O=[N+]([O-])c1ccc(CN2CCC(CCOC(c3ccccc3)c3ccccc3)CC2)cc1`, the IC50 in test [1] is 1770 nM; in test [3], 16.4 nM. Further, the Ratio in test [2] is 108.

Consider `Fc1ccc(CN2CCC(CCOC(c3ccccc3)c3ccc(Cl)cc3)CC2)cc1` (stereo unspecified), for which the IC50 in test [1] was determined as 1810 nM; in test [3], 52.4 nM. In addition, the Ratio in test [2] is 34.4.

Regarding `c1ccc(CN2CCC(CCOC(c3ccccc3)c3ccccc3)CC2)cc1`, the Ratio in test [2] was 49.

As to `Brc1ccc(CN2CCC(CCOC(c3ccccc3)c3ccccc3)CC2)cc1`, the IC50 in test [1] was determined as 1490 nM; in test [3], 31.1 nM. For the same molecule, the Ratio in test [2] turned out to be 48.

In the case of `c1ccc(C(OCCC2CCN(Cc3cccnc3)CC2)c2ccccc2)cc1`, the IC50 in test [1] worked out at 680 nM; in test [3], 48.6 nM. In addition, the Ratio in test [2] amounted to 13.9.

`COc1ccc(CN2CCC(CCOC(c3ccccc3)c3ccccc3)CC2)cc1`: the IC50 in test [1] turned out to be 1240 nM; in test [3] it was 27.8 nM. Also, the Ratio in test [2] was determined as 45.

With `Nc1ccc(CN2CCC(CCOC(c3ccccc3)c3ccccc3)CC2)cc1`, the IC50 was found to be 1570 nM in test [1] and 101 nM in test [3]. Moreover, in test [2], the Ratio is 15.6.

Regarding `Fc1ccc(CN2CCC(CCOC(c3ccccc3)c3ccccc3)CC2)cc1`, the IC50 in test [1] came to 1920 nM. For the same molecule, the Ratio in test [2] came out at 112.

For `Fc1ccc(CN2CCC(CCOC(c3ccccc3)c3cccs3)CC2)cc1` (stereo unspecified), the values for the IC50 in test [1] and in test [3] were 1390 nM and 13.8 nM, respectively. For the same molecule, the Ratio in test [2] worked out at 100.

Regarding `Cc1ccc(CN2CCC(CCOC(c3ccccc3)c3ccccc3)CC2)cc1`, the IC50 turned out to be 1390 nM in test [1] and 23 nM in test [3]. In test [2], the Ratio was 60.4.

On to `c1ccc(C(OCCC2CCN(Cc3cccnc3)CC2)c2cccs2)cc1` (stereo unspecified), for which the values for the IC50 in test [1] and in test [3] were 927 nM and 58.3 nM, respectively. In test [2], the Ratio is 15.9.

Turning to `Clc1ccc(CN2CCC(CCOC(c3ccccc3)c3ccccc3)CC2)cc1`, the IC50 in test [1] is 1610 nM; in test [3], 24.7 nM. In addition, in test [2], the Ratio is 65.1.

By IC50 is commonly meant the concentration that inhibits the measured activity by half.
